Measured values as given in ChEMBL document CHEMBL2057191, “Synthesis, structure-activity relationship, and pharmacological studies of novel melanin-concentrating hormone receptor 1 antagonists 3-aminomethylquinolines: reducing human ether-a-go-go-related gene (hERG) associated liabilities” (J Med Chem, 2012).

Legend:
[1] = molecular target: Melanin-concentrating hormone receptor 1 (Rattus norvegicus, UniProt P97639); assay: Displacement of [125I]MCH from rat MCHR1 expressed in CHO cells after 60 mins by liquid scintillation counting; format: cell-based
Outline: (§1)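 Membrane homogenates from CHO cells stably expressing human or rat MCHR1 in 25 mM Tris-HCl pH 7.5 with EDTA, BSA and protease inhibitors. Membrane protein 2 μg/mL (human) or 4 μg/mL (rat). Nonspecific binding defined with 0.3 μM MCH(1–19). Filter radioactivity counted. IC50 from one experiment in duplicate.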

[2] = molecular target: Voltage-gated inwardly rectifying potassium channel KCNH2 (Homo sapiens, UniProt Q12809); assay: Inhibition of human ERG expressed in HMZ/CHO.8B4 cells assessed as inhibition of Rb+ efflux at 30 uM after 30 mins by flame atomic absorption spectrometer analysis relative to astemizole; format: cell-based; conditions: 0.5 h
Outline: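 HMZ/CHO.8B4 cells stably expressing hERG, 4 × 10⁴ cells/well, 24 h on collagen, Rb-loaded 3 h at 37 °C (5.4 mM RbCl, pH 7.4). Compound added for 30 min (n = 7), then 5 min stimulation with 50 mM KCl. Supernatant and lysate Rb⁺ read by flame atomic absorption. Fractional efflux normalized to background and maximum; astemizole as 0, vehicle as 1.0.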

[3] = Lipophilicity, log D of the compound at pH 7.4; format: physicochemical; conditions: buffer
hERG (KCNH2) = hERG (KCNH2) (Homo sapiens, UniProt Q12809); assay: Inhibition of human ERG expressed in HMZ/CHO.8B4 cells at 10 uM by patch clamp assay; format: cell-based; conditions: HMZ/CHO.8B4 cells expressing human ERG
[4] = molecular target: T1, Melanin-concentrating hormone receptor 1 (Homo sapiens, UniProt Q99705); assay: Displacement of [125I]MCH from human MCHR1 expressed in CHO cells after 60 mins by liquid scintillation counting; format: cell-based; outline: as §1
[5] = molecular target: T1, Melanin-concentrating hormone receptor 1; assay: Antagonist activity at human MCHR1 expressed in CHO cells assessed as inhibition of MCH-stimulated arachidonic acid release after 45 mins by liquid scintillation counting; format: functional, cell-based
[6] = Bioavailability in Sprague-Dawley rat; format: ADME, organism-based; conditions: in vivo
[7] = Total clearance in Sprague-Dawley rat plasma at 1 mg/kg, iv; format: ADME, organism-based; design: dose 1 mg/kg, route intravenous
Outline: (§2)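 Male Sprague-Dawley rats, 8 weeks old, given intravenous dose.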

[8] = Volume of distribution at steady state in Sprague-Dawley rat at 1 mg/kg, iv; format: ADME, organism-based; design: dose 1 mg/kg, route intravenous; conditions: in vivo, read-out: Vdss; outline: as §2
[9] = Cmax in Sprague-Dawley rat plasma at 3 mg/kg, po; format: ADME, organism-based; design: dose 3 mg/kg, route oral
Outline: (§3)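 Male Sprague-Dawley rats, 8 weeks old, given oral dose.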

[10] = Tmax in Sprague-Dawley rat at 3 mg/kg, po; format: ADME, organism-based; design: dose 3 mg/kg, route oral; conditions: in vivo; outline: as §3
[11] = AUC (0 to 24 hrs) in Sprague-Dawley rat at 3 mg/kg, po; format: ADME, organism-based; design: time < 24 hr, dose 3 mg/kg, route oral; conditions: plasma; outline: as §3
Rattus norvegicus = assay: Antiobesity activity in po dosed diet induced obese F344 rat model assessed as inhibition of food intake administered qd for 2 days; format: functional, organism-based
Outline: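 Male F344/Jcl rats, 32 weeks old, on high-fat diet from 5 weeks of age, housed singly on a 7:00–19:00 light cycle, habituated to oral water dosing, grouped by food intake and body weight (n = 6). Dosed orally at 1, 3, 5 or 10 mg/kg in 0.5% methylcellulose (2 mL/kg) at 5:00 p.m. on days 0 and 1. Cumulative intake on days 1 and 2 expressed as ratio to vehicle group; Williams test.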

T1 sequence (Q99705 whole entry): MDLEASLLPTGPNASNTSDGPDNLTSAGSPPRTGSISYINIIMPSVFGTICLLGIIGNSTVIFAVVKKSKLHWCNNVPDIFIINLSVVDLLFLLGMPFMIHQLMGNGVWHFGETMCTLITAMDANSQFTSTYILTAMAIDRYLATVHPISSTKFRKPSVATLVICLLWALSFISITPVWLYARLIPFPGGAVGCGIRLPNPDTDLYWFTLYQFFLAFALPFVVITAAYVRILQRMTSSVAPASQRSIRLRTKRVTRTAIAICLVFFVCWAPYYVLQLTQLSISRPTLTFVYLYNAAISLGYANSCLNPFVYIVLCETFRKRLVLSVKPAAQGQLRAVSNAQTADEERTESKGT
Melanin-concentrating hormone receptor 1 (Rattus norvegicus, UniProt P97639), sequence (P97639 whole entry): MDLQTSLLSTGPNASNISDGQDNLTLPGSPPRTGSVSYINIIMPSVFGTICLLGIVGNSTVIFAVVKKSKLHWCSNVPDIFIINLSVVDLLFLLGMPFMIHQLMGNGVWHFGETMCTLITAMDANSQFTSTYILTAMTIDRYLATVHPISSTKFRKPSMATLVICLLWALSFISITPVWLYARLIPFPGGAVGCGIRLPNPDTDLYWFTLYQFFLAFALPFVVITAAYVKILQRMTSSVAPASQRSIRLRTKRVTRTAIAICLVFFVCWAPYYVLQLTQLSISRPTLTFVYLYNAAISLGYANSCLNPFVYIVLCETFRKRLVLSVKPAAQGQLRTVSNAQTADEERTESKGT
Voltage-gated inwardly rectifying potassium channel KCNH2, sequence (Q12809 whole entry): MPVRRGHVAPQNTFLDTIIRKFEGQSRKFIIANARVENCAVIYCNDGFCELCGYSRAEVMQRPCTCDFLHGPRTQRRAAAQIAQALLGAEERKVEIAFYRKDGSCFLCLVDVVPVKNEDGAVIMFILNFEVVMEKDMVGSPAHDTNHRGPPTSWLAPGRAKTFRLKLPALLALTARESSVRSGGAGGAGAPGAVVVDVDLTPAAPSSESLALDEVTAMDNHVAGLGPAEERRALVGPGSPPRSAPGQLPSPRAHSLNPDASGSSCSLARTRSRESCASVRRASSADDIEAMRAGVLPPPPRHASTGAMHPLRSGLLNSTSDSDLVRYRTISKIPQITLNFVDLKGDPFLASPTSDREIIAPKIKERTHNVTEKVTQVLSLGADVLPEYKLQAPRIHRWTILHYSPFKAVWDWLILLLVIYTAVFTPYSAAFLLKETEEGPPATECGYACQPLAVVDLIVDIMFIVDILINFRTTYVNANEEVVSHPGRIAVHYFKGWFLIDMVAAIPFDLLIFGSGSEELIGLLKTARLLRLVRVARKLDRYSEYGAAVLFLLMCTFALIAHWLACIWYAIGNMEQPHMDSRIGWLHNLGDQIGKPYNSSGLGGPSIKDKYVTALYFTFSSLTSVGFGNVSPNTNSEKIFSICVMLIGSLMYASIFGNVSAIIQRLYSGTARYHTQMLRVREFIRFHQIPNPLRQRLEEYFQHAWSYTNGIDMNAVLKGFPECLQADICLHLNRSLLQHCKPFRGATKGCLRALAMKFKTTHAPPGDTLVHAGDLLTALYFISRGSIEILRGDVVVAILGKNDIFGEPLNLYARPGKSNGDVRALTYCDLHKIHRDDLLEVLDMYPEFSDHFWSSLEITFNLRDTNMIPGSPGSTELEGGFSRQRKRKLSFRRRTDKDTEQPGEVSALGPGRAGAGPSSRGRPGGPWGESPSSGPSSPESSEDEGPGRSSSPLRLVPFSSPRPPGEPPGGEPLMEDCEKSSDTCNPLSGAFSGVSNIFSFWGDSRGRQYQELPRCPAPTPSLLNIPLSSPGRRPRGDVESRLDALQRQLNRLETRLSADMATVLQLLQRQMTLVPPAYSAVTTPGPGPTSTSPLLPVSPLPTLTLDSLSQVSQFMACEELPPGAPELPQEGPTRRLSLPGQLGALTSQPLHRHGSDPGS
hERG (KCNH2), sequence (Q12809 whole entry): as above

SMILES	IC50 [1] [nM]	logD [3]	IC50 [4] [nM]	IC50 [5] [nM]	Ratio [2]	inhibition at 10 µM (hERG (KCNH2)) [%]	also measured
Cc1c(NC(=O)c2ccc(-c3ccc(F)cc3)cc2)ccc2cc(CN3CCCC3)cnc12	1	2.77	–	–	0.17	93.8	–
Cc1c(NC(=O)c2ccc(OCC(C)C)cc2)ccc2cc(CN3CCCC3)cnc12	6.7	3.35	4.4	–	0.7	–	–
CC(=O)NCCNC(C)c1cnc2c(C)c(NC(=O)c3ccc(OCC4CC4)cc3)ccc2c1 (racemic)	–	–	–	–	–	29.3	–
CC(=O)NCCN[C@@H](C)c1cnc2c(C)c(NC(=O)c3ccc(OCC4CC4)cc3)ccc2c1	–	–	–	–	–	33.3	–
Cc1c(NC(=O)c2ccc(OCC3CC3)cc2)ccc2cc(CN3CCCC3)cnc12	1.6	2.77	1.8	4.3	0.9	–	–
CCCCCC(=O)c1ccc(C(=O)Nc2ccc3cc(CN4CCCC4)cnc3c2C)cc1	–	3.5	170	–	0.48	–	–
Cc1c(NC(=O)c2ccc(OCC3CC3)cc2)ccc2cc(C(C)NCCO)cnc12 (racemic)	–	–	–	–	–	84.8	–
Cc1c(NC(=O)c2ccc(OCC3CC3)cc2)ccc2cc(C(C)N3CC[C@H](O)C3)cnc12 (mixture of isomers)	–	–	–	–	–	58.4	–
CC(=O)NCCN[C@H](C)c1cnc2c(C)c(NC(=O)c3ccc(OCC4CC4)cc3)ccc2c1	–	–	–	–	–	33.2	bioavailability [6]: 43%; clearance [7]: 11.5 mL/min/kg; Vd [8]: 1.21 L/kg; Cmax [9]: 274 ng/mL; Tmax [10]: 4 h; AUC(0-t) at 24 h [11]: 1940 ng·h/mL; inhibition (Rattus norvegicus): Dose-dependent effect
Cc1c(NC(=O)c2ccc(OCC3CC3)cc2)ccc2cc(CN3CCCC3C)cnc12 (racemic)	6.7	–	2.5	–	–	–	–
Cc1c(NC(=O)c2ccc(OCC3CC3)cc2)ccc2cc(C(C)N3CCCCCC3)cnc12 (racemic)	5.6	3.91	2	3.4	0.73	–	–

The next lines start with results.

IC50 [1] [nM]	logD [3]	IC50 [4] [nM]	IC50 [5] [nM]	SMILES	Ratio [2]	inhibition at 10 µM (hERG (KCNH2)) [%]	also measured
2.7	2.67	1.5	6.4	Cc1c(NC(=O)c2ccc(OCC3CC3)cc2)ccc2cc(C(C)NCC(C)(C)O)cnc12 (racemic)	–	63.3	–
8	2.99	3.4	4	Cc1c(NC(=O)c2ccc(OCC3CC3)cc2)ccc2cc([C@H](C)N3CCCC3)cnc12	0.85	–	–
4.2	3	1.7	6.4	Cc1c(NC(=O)c2ccc(OCC3CC3)cc2)ccc2cc(C(C)N3CCCC3)cnc12 (racemic)	1.02	–	–
1.9	2.99	1.1	2.9	Cc1c(NC(=O)c2ccc(OCC3CC3)cc2)ccc2cc([C@@H](C)N3CCCC3)cnc12	1.11	88.1	–
